# Source: ChEMBL document CHEMBL2203053, “DNA binding acridine-thiazolidinone agents affecting intracellular glutathione” (Bioorg Med Chem, 2012)
# Active and inactive are the calls of the source. The rule behind the calls is not given here.
# Columns and labels:
# Nucleic Acid [1] = assay: Ratio of acridine orange K to compound K for calf thymus DNA by spectrofluorimetry based McGhee von Hippel method; format: nucleic-acid assay; settings: Bos taurus
# L1210 [2] = assay: Cytotoxicity against mouse L1210 cells after 48 hrs by MTT assay; format: functional, cell-based; settings: L1210, 48 h
# Outline: (§1)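 HL-60, L1210 and A2780 cells were grown in RPMI 1640 with 10% FBS, penicillin and streptomycin at 37 °C, 5% CO₂; HL-60 and A2780 medium also had 2 mM glutamine. Cells were exposed to 0–30 µM for 48 or 72 h. Viability was read by MTT microculture tetrazolium assay and IC50 was determined.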
# HL-60 [3] = assay: Decrease in intracellular glutathione level in human HL60 cells at 2 uM after 2 hrs by spectrophotometric analysis; format: functional, cell-based
# A2780 [4] = assay: Cytotoxicity against human A2780 cells after 72 hrs by MTT assay; format: functional, cell-based; settings: A2780, 72 h; outline: as §1
# Nucleic Acid [5] = assay: Binding affinity to calf thymus DNA assessed as melting temperature at 5 uM at pH 7.1 by thermal denaturation assay; format: nucleic-acid assay; settings: Bos taurus
# HL-60 [6] = assay: Induction of necrosis in human HL60 cells assessed as cell shrinking at 5 uM after 24 hrs by propidium iodide staining based fluorescence microscopy; format: functional
# HL-60 [7] = assay: Decrease in intracellular glutathione level in human HL60 cells at 2 uM after 24 hrs by spectrophotometric analysis; format: functional, cell-based
# L1210 [8] = assay: Cytotoxicity against mouse L1210 cells after 72 hrs by MTT assay; format: functional, cell-based; settings: L1210, 72 h; outline: as §1
# Nucleic Acid [9] = assay: Binding affinity to calf thymus DNA assessed as hypochromicity at 25 uM by UV-visible spectrophotometry; format: nucleic-acid assay; settings: Bos taurus
# Outline: (§2)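 Absorption spectra were taken in 0.01 M Tris buffer, pH 7.4. Compounds were diluted from DMSO stock to a final 25 µM. Sonicated calf thymus DNA in TE buffer was added at 0–30 µM bp, with concentration set by A260. Shift of λmax (free vs bound) and % hypochromicity were recorded.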
# A2780 [10] = assay: Drug uptake in human A2780 cells at 5 uM after 4 hrs by Hoechst staining based fluorescence microscopy; format: ADME, cell-based; settings: a2780, 4 h
# Nucleic Acid [11] = assay: Ratio of proflavine K to compound K for calf thymus DNA by spectrofluorimetry based McGhee von Hippel method; format: nucleic-acid assay; settings: Bos taurus
# HL-60 [12] = assay: Cytotoxicity against human HL60 cells after 72 hrs by MTT assay; format: functional, cell-based; settings: HL-60, 72 h; outline: as §1
# HL-60 [13] = assay: Cytotoxicity against human HL60 cells after 48 hrs by MTT assay; format: functional, cell-based; settings: HL-60, 48 h; outline: as §1
# Nucleic Acid [14] = assay: Binding affinity to calf thymus DNA assessed as binding constant by spectrofluorimetry based McGhee von Hippel method; format: nucleic-acid assay; settings: Bos taurus
# Outline: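 Fluorescence titration used compound at 26.7 µM in 0.01 M Tris buffer (pH 7.4, 24 °C). ctDNA was added stepwise from 0 to 32 µM bp at 2 µM intervals until spectra stopped changing. Excitation was 384 nm and emission was read at 410–470 nm. Binding constant K was derived by the McGhee–von Hippel method from Scatchard plot data.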
# A2780 [15] = assay: Cytotoxicity against human A2780 cells after 48 hrs by MTT assay; format: functional, cell-based; settings: A2780, 48 h; outline: as §1
# Nucleic Acid [16] = assay: Ratio of daunomycin K to compound K for calf thymus DNA by spectrofluorimetry based McGhee von Hippel method; format: nucleic-acid assay; settings: Bos taurus
# Nucleic Acid [17] = assay: Binding affinity to calf thymus DNA assessed as bathochromic shift at 25 uM by UV-visible spectrophotometry; format: nucleic-acid assay; settings: Bos taurus; outline: as §2
# HL-60 [18] = assay: Cytotoxicity against BSO pretreated human HL60 cells assessed as cell viability at 1.5 uM treated 6 hrs after BSO addition measured after 48 hrs by trypan blue exclusion assay; format: functional, cell-based
# Outline: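 HL-60 cells were pretreated 6 h with L-buthionine-sulfoximine (10 µM), then exposed to 1.5, 3.0 or 1.0 µM compound for 48 h. Viable cells were counted by trypan blue staining and expressed as percentage of all cells.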
# HL-60 [19] = assay: Cytotoxicity against human HL60 cells after 48 hrs using trypan blue exclusion staining by DCC method; format: functional, cell-based; settings: HL-60, 48 h
# Outline: (§3)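 For trypan blue dye-exclusion direct cell counting, HL-60 cells were seeded at 1 × 10⁵ cells/mL. Compound at 0–10 µM, or 1% DMSO control, was added after 24 h. Viable counts were taken after 24, 48 and 72 h. IC50 (50% inhibition of viability) came from growth curves, as mean ± S.D., n = 3.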
# HL-60 [20] = assay: Drug uptake in human HL60 cells at 5 uM after 4 hrs by Hoechst staining based fluorescence microscopy; format: ADME, cell-based; settings: hl-60, 4 h
# Outline: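 HL-60 cells were exposed to 5 µM for 4 h at 37 °C, 5% CO₂, then washed in PBS. Intrinsic blue fluorescence was viewed by optical and fluorescence microscopy. Untreated control cells were stained with Hoechst 33342 (10 µM, 10 min).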
# HL-60 [21] = assay: Cytotoxicity against human HL60 cells after 72 hrs using trypan blue exclusion staining by DCC method; format: functional, cell-based; settings: HL-60, 72 h; outline: as §3
smiles,measurement,setting,value
CCC(C)N1C(=O)/C(=C/C(=O)OC)S/C1=N\c1c2ccccc2nc2ccccc12 (configuration not stated),Ratio,Nucleic Acid [1],10
same,IC50,L1210 [2],3.3 µM
same,Activity,HL-60 [3],Active
same,IC50,A2780 [4],12.6 µM
same,Tm,Nucleic Acid [5],75 °C
same,Activity,HL-60 [6],Active
same,Activity,HL-60 [7],Active
same,IC50,L1210 [8],7.5 µM
same,Activity,Nucleic Acid [9],26.3%
same,Drug uptake,A2780 [10],Active
same,Ratio,Nucleic Acid [11],10
same,IC50,HL-60 [12],2.1 µM
same,IC50,HL-60 [13],3.4 µM
same,K,Nucleic Acid [14],2.21 ×10⁶ /M
same,IC50,A2780 [15],20.8 µM
same,Ratio,Nucleic Acid [16],10
same,Activity,Nucleic Acid [17],Active
same,Activity,HL-60 [18],Active
same,IC50,HL-60 [19],2 µM
same,Drug uptake,HL-60 [20],Active
same,IC50,HL-60 [21],1.7 µM
COc1cccc2c1C(=O)c1c(O)c3c(c(O)c1C2=O)C[C@@](O)(C(C)=O)C[C@@H]3O[C@H]1C[C@H](N)[C@H](O)[C@H](C)O1,K,Nucleic Acid [14],7.09 ×10⁵ /M
